# Assay results as given in PubChem BioAssay AID504382 (The Scripps Research Institute Molecular Screening Center, 2011).
# Hit rate of the full screen: of about 2,500 compounds, about 460 (18%) were called active. Only a sample is shown. A number with no mark means an inactive call.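 How the source made its calls: active means mean activation above a cutoff of low control average plus 3 SD from the earlier screen (cut at about 12% in these data); inactive means the rest.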
# Assay: compound fluorescence interference without thin filaments, confirmation, artefact control for cardiac RTF calcium sensitizer project, biochemical (AID 504382)
# Conditions: IANBD fluorescence interference counterscreen, buffer, EC20 Ca2+; at 7.2 µM; hits give high values; scaled: EC20 calcium 0, EC100 calcium 100
# Method in brief: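 timing = compound incubation 15 min at 25 °C before fluorescence reading | technique = fluorescence at 480 nm excitation, 540 nm emission | evaluation = interference relative to controls | replication = triplicate wells per compound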
row,Structure (SMILES),fluorescence artifact activation
1,C=CCOc1ccc(/C=C2\SC(=Nc3cccnc3)NC2=O)cc1,0.04%
2,COc1ccc(CC/C(C)=N\NC(N)=O)cc1,1.07%
3,Cn1cc(/C=C/c2cc[n+](C)cc2)c2cc(Cl)ccc21,0.1%
4,Cc1cc(C)cc(C(=O)NC(CC(N)=O)c2ccc(N3CCCCCC3)c([N+](=O)[O-])c2)c1 (configuration not stated),0.1%
5,CCOc1cc(C2C(C#N)=C(N)OC(C)=C2C(C)=O)cc(Br)c1O (configuration not stated),37.6% (active)
6,CCOC(=O)Cc1csc(N(C)C)n1,0.08%
7,CCOC(=O)C(CCCCCCC(NC(C)=O)(C(=O)OCC)C(=O)OCC)(NC(C)=O)C(=O)OCC,-0.02%
8,COc1ccc(-c2nn(CCC(=O)O)cc2/C=C2\SC(N)=NC2=O)cc1,0%
9,CN(C)c1ccc(/C=C/C(=O)c2cccc(Br)c2)cc1,0.06%
10,O=C1/C(=C/c2cccs2)N=C(c2cccs2)N1Nc1ccccc1,4.3%
11,CC1CC(C)CN(S(=O)(=O)N2CCCC(C(=O)NC3CCCCC3)C2)C1 (configuration not stated),78.2% (active)
12,Cc1ccc2c(c1)[C@H]1[C@H](CO2)[C@H](c2ccccc2)[C@]2(C)C(=O)N(Cc3ccc(F)cc3)CC(=O)N12,0.19%
13,CCn1c(SCC(=O)c2ccc(Cl)cc2)nnc1C(C)C,2.06%
14,COC(=O)[C@@]1(Cc2ccc(OC)cc2)[C@@H]2C(=CC(=O)[C@H]2CC(=O)C(=O)N2CCCC2)CN1C(=O)c1ccccc1,15% (active)
15,Nc1nc(NCc2ccco2)nc(N2CCCCCC2)c1[N+](=O)[O-],1.86%
16,CCOC(=O)c1cc(C#N)c(SCC(=O)c2cc(C#N)c(SC)nc2C)[nH]c1=O,6.31%
17,CCOC(=O)C(C)(C)Sc1nc2c(cnn2-c2ccc(Cl)cc2)c(=O)[nH]1,71.5% (active)
18,S=C(Nc1cc(Cl)ccc1Oc1ccccc1)N1CCN(c2ccccn2)CC1,23.1% (active)
19,NC(=O)NC(=O)COC(=O)c1cccc(NS(=O)(=O)/C=C/c2ccccc2)c1,6.11%
20,CN(C)c1ccc(/C=C(/C#N)C(=O)Nc2nc3c(s2)CCN(Cc2ccccc2)C3)cc1,0.06%
21,O=C(COc1ccccc1Cl)N1CCN(c2ccccn2)CC1,0.24%
22,COc1ccccc1N1CCN(C(=O)CCC(=O)O)CC1,0.1%
23,COc1ccc(-c2cc(C(F)(F)F)c3c(N)c(C(=O)NCCSC)sc3n2)cc1,0.08%

row,Structure (SMILES),fluorescence artifact activation
1,CCOc1ccc(NC(=O)c2cccc(OC(=S)N3CCOCC3)c2)cc1,0%
2,Cc1nn(-c2ccccc2)c(N2CCCC2)c1/C=C1\N=C(c2ccc(OC(C)C)cc2)OC1=O,0.42%
3,Cc1cc(C)c2c(=O)n(-c3ccccc3)[nH]c2n1,0.96%
4,Cc1ccccc1C1CC(=O)Oc2cc(O)ccc21 (configuration not stated),0.19%
5,CCNC(=S)N/N=C/c1sc(N2CCCCC2)nc1-c1cccs1,0.09%
6,Cn1ncc2c(O/N=C(\N)c3ccc(C(F)(F)F)cc3)ncnc21,18.5% (active)
7,CCN(CC)c1ccc(/C=c2\sc3nnc(-c4ccccc4Cl)n3c2=O)cc1,13.8% (active)
8,O=C(COC(=O)C1CC2C=CC1C2)Nc1cccc(S(=O)(=O)N2CCCCCC2)c1 (configuration not stated),-0.04%
9,O=c1oc2ccccc2cc1-c1ccc(O)cc1O,30.6% (active)
10,Cn1cc(/C=C2\SC(=S)N(NC(=O)c3ccccc3Cl)C2=O)c2ccccc21,6.42%
11,O=C(NC1CC1)c1cccc2c1C(=O)c1ccc(N3CCC(Cc4ccccc4)CC3)cc1S2(=O)=O,-0.05%
12,Cc1ccc(S(=O)(=O)NC(C)(C)CN2CCC(Cc3ccccc3)CC2)cc1,3.9%
13,CCCc1cc(=O)[nH]c(SCC)n1,0.11%
14,CCOC(=O)C1=C(C)NC(C)=C(C(=O)OCC)C1c1ccco1,0.15%
15,NS(=O)(=O)c1ccc(NCc2c(F)cccc2Cl)cc1,24.7% (active)
16,Cc1c(O)c(=O)c2ccccc2n1C,2.22%
17,O=C1NC(=S)S/C1=C/c1ccc(N2CCOCC2)o1,1.59%
18,COc1ccc(NC(=O)CC2C(=O)N(Cc3ccco3)C(=S)N2C(C)C)cc1 (configuration not stated),23.2% (active)
19,Fc1ccc(-c2nnc(-c3ccc(Cl)cc3Cl)o2)cc1,12.9% (active)
20,CCCCN=C1N/C(=C\c2ccco2)C(=O)N1c1ccccc1,78.2% (active)
21,O=C(NCC1CCCO1)c1ccc2c(c1)C(=O)N(c1cccc([N+](=O)[O-])c1)C2=O (configuration not stated),14% (active)
22,Cc1cc(N2CCCC2)ccc1/C=C1\NC(=S)N(C)C1=O,5.61%
23,CCN1C(=O)/C(=C/C=C2/SCCN2C)SC1=S,10.2%

row,Structure (SMILES),fluorescence artifact activation
1,Cc1ccc(S(=O)(=O)N2CCOCC2)cc1C(=O)N1C(=O)c2cccc(N)c2C1=O,0.13%
2,CCOC(=O)c1ccc(-c2c(-c3ccc4c(c3)OCO4)noc2C)cc1F,0.96%
3,C[C@H](CO)NC(=O)[C@@H]1C[C@H]1[C@@H](NP(=O)(c1ccccc1)c1ccccc1)c1ccccc1,0.29%
4,Cc1cccc(C)c1NC(=O)CNC(=O)Cc1ccc(Br)cc1,0.05%
5,Cc1cc(Br)ccc1SCC(=O)OCC(=O)Nc1ccccc1C#N,0.22%
6,Cc1ccc(SCC(=O)OCC(=O)NCc2cccs2)cc1,2.52%
7,COc1ccc(-n2c(C)cc(/C=C3\SC(=S)NC3=O)c2C)cc1,-0.04%
8,COc1cc(OC)c(OC)cc1/C=C1\Oc2cc(OCC(=O)N3Cc4ccccc4C[C@H]3C(=O)O)ccc2C1=O,-0.01%
9,CC(=O)Nc1ccccc1,-0.1%
10,C[C@@H](NC(=O)c1ncn(C)c1C(=O)N[C@H](C)c1ccccc1)c1ccccc1,0%
11,Brc1ccc(-c2cn3nc4c(nc3n2)CCCC4)cc1,3.81%
12,NC(=O)CC[C@@H]1NC(=O)[C@H](Cc2ccc(O)cc2)NC(=O)c2cc([N+](=O)[O-])cc(F)c2OCC[C@@H](C(N)=O)NC1=O,0.02%
13,O=S(=O)(c1ccc(NC(=S)Nc2ccccc2)cc1)N1CCOCC1,0.1%
14,Cc1c2ccccc2nc2c(F)c(NCCO)c(F)c(F)c12,42.9% (active)
15,CCN1/C(=C\c2ccc3ccccc3[n+]2CC)Sc2cc(C)ccc21,20.2% (active)
16,C[C@H](CO)N1C[C@H](C)[C@@H](CN(C)Cc2ccncc2)Oc2c(NC(=O)c3ccncc3)cccc2C1=O,1.32%
17,Cc1cc(C(=O)COc2cccc3cccnc23)c(C)n1C,21.4% (active)
18,CCOc1ccc(CCNC(=O)c2ccc(CNS(=O)(=O)c3ccccc3)cc2)cc1OCC,0.06%
19,COc1cc(NC(=O)[C@@H]2CCCN2S(=O)(=O)c2cccc3cccnc23)cc(OC)c1OC,0.18%
20,C=CCn1c(=O)[nH]c2nc3cc(N=CN(C)C)c(C)cc3nc2c1=O,16.2% (active)
21,CCN1CCN(Cc2c(O)ccc3c2O/C(=C\C=C\c2ccccc2)C3=O)CC1,20.6% (active)
22,CCCCCCNC(=O)C(C#N)c1nc2ccccc2nc1N1CCCC1 (configuration not stated),0.17%
23,COc1ccc(C)cc1NC(=O)CC1COc2ccccc2O1 (configuration not stated),0.06%

row,Structure (SMILES),fluorescence artifact activation
1,O=C(COC(=O)c1ccc(O)cc1)Nc1ccc2c(c1)OCCO2,13.1% (active)
2,CC1(C)CC2CC(C)(CN2CC(=O)C(C#N)c2ccccc2)C1 (configuration not stated),0.12%
3,CC(C)CN(C(=O)CCCc1nc2ccccc2c(=O)[nH]1)c1c(N)n(Cc2ccccc2)c(=O)[nH]c1=O,0.01%
4,CCCCN1C(=O)/C(=C/C=C2/CC(C)(C)CN2C)SC1=S,-0.02%
5,COc1ccc(CCNC(=O)c2ccccc2OCc2c(C)noc2C)cc1,-0.02%
6,CCN1CCN(C2=CC3=CC(=C(C#N)C#N)CCC3CC2)CC1 (configuration not stated),0.47%
7,O=C(Nc1ccc(C(=O)N2CCOCC2)cc1)Nc1cccc(Cl)c1,8.09%
8,OCCN=C1CCCc2c1[nH]c1ccc(Cl)cc21,0.44%
9,CC(C)n1cnc2c(NCc3ccccc3)cc(N[C@H](C)CO)cc21,-0.08%
10,CN(/N=C/c1ccc(O)cc1O)c1ncc(C(F)(F)F)cc1Cl,0.11%
11,Cc1ccc(C(C(=O)NC(C)(C)C)N(C(=O)c2csnn2)C2CC2)cc1 (configuration not stated),34.2% (active)
12,O=C(CNC(=O)c1cccc(Cl)c1)N/N=C/c1cccnc1,0.03%
13,CC(=O)N(c1ccccc1)C1SC(=O)N(c2ccccc2)C1=O (configuration not stated),0.05%
14,Cc1[nH]c(=O)c(C#N)c(C)c1Cl,0.06%
15,CCN1CCN(Cc2c(O)ccc3c2O/C(=C\c2ccccc2)C3=O)CC1,2.91%
16,CN1C(=O)c2cccc3c(N)ccc(c23)C1=O,0.17%
17,CCC1(CC)C(=O)Nc2ccccc21,-0.02%
18,CCOC(=O)c1cnc(SC)nc1Oc1cccc(NS(=O)(=O)c2ccc(Cl)cc2)c1,0.07%
19,CCOC(=O)/C(C#N)=N\Nc1cc(Cl)ccc1OC,0.07%
20,Nc1ccc2nc3c(=O)n(C4CCCCC4)c(=O)[nH]c3nc2c1,1.78%
21,CC1=C(C(=O)N(C)C)C(c2ccc(C)s2)NC(=S)N1 (configuration not stated),0.26%
22,CCOC(=O)c1ccccc1-n1nnnc1C,0.06%
23,CCOC(=O)/C(C#N)=C(C)/C=C1\Sc2ccccc2N1CC,4.14%
